In ChEMBL document CHEMBL4513216, “Probing the Open Global Health Chemical Diversity Library for Multistage-Active Starting Points for Next-Generation Antimalarials” (ACS Infect Dis, 2020):

Experiment: Toxicity liver stage against HepG2, at 10uM
Format: cell-based
Set-up: test concentration 10 uM, cell line HepG2-A16-CD81EGFP
Settings: human, HepG2-A16-CD81EGFP cells; read-out: INHIBITION
Method in brief: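 Uninfected HepG2-A16-CD81EGFP cells, 3 × 10^3 per well, 1536-well, plated on prespotted compound at 10 μM final, parasite-free screening media added to match infected plates; puromycin 10 μM positive, DMSO 0.5% negative; run in parallel with 48 h PbLuc assay at 37 °C, 5% CO2; viability by CellTiter-Glo luminescence, normalized to controls.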

Row | SMILES | cytotoxicity at 10 µM [%]
1 | Cc1cccc2c1nc1n2[C@@H](CNC(=O)C2CCOCC2)COC1 | -1.47
2 | COc1ccc2c(c1)nc1n2[C@@H](CNCc2ccccc2)COC1 | -0.201
3 | COCC(=O)N1CCN(C(=O)C2CCCCC2)[C@@H](C(=O)OC)C1 | 1.08
4 | COc1cnc(CSc2nnc(C)s2)cc1OCC(=O)NC1CCCC1 | 3.43
5 | CCCC(O)CN1CC(C)(C)CN(C(=O)c2ccc(SC)cc2)CC1=O (stereo not given) | -4
6 | CCS(=O)(=O)N1CCC(OC)c2ccccc2N(CC(=O)NC)C(=O)C1 (stereo not given) | -1.42
7 | CC(C)C[C@H](NC(=O)N1CCC(Cc2ccccc2)CC1)C(=O)O | -4.13
8 | C[C@@H](O)CNC(=O)c1nc(CC(=O)Nc2ccccc2)no1 | 7.49
9 | Cc1nn(C2CCS(=O)(=O)C2)c(O)c1Cc1ccc(Br)cc1 (stereo not given) | -41.6
10 | COCCn1cc(C(=O)NC2CCS(=O)(=O)C2)c2ccccc2c1=O (stereo not given) | -4.17
11 | COc1ccc(N2CCN(C(=O)c3nc(Cl)sc3C(C)C)CC2)cc1 | 3.17
12 | Cc1noc(C2CN(CC(=O)NCC3CCCO3)C2)n1 (stereo not given) | -2.56
13 | O=C(c1ccsc1)N1CC(c2nc(-c3ccc[nH]c3=O)no2)C1 | -7.39
14 | COc1nn(C)cc1C(=O)N1CCC(c2nnc(-c3ccsc3)o2)CC1 | 8.08
15 | Fc1cnc(N2CCO[C@H]3CN(CC4CCOC4)C[C@H]32)nc1 (stereo not given in full) | 12.3
16 | O=C(O)C1CCN(c2ccc(Sc3ccc(Br)cc3)nn2)CC1 | 9.14
17 | COC(=O)c1sc(C(F)(F)F)cc1OC | 4.69
18 | CC(C)c1cc(C(F)(F)F)n2nc(C3CCN(S(C)(=O)=O)C3)cc2n1 (stereo not given) | -1.14
19 | CC1=NOC2(CCN(Cc3c[nH]c4ccccc34)CC2)C1 | 4.54
20 | Cc1nc(Cn2cnc3c(c(Br)nn3C)c2=O)cs1 | 8.84
21 | Cc1cc(NC(=O)N2CCN(C)CC2C)n(Cc2ccccc2)n1 (stereo not given) | 11.4
22 | CCOc1c(F)cccc1C(=O)N(CC)C(C)c1cccnc1 (stereo not given) | 11.8

Row | SMILES | cytotoxicity at 10 µM [%]
23 | CC(C)c1nc2n(n1)CC(NCc1cc3ccccc3o1)CC2 (stereo not given) | -3.61
24 | Cn1c(C2CC2)nc2c1CCN(Cc1nc3ccccc3s1)C2 | -4.69
25 | COCCSCC(=O)NCc1ccc(N(C)C)nc1 | 9.15
26 | CCc1nc(C)c(C(C)N(C)CCc2ccccn2)s1 (stereo not given) | -6.51
27 | O=C1NCC(C(=O)N(Cc2ccc(C(F)(F)F)cc2)C2CC2)N1 (stereo not given) | 4.54
28 | Cc1oncc1C(=O)NCC(c1ccccc1Cl)N1CCOCC1 (stereo not given) | 10.7
29 | CC1(NC(=O)Cc2cccs2)CCS(=O)(=O)C1 (stereo not given) | 8.39
30 | COCCn1nc(C(=O)N(C)Cc2ccc3ccccc3c2)ccc1=O | -131
31 | CCN(C(c1cccnc1)c1ccc2c(c1)CCC2)S(C)(=O)=O (stereo not given) | 5.82
32 | CCN1CCC(NC(=O)NCC(O)c2ccc(Cl)c(F)c2)CC1 (stereo not given) | -3.82
33 | COc1ccc(-c2ccc(C(=O)NS(C)(=O)=O)c(F)c2)cc1 | 5.7
34 | COc1cccc(CNC(C)c2ccc(-n3ccnc3)cc2)c1O (stereo not given) | -47.4
35 | O=C(c1ncncc1Cl)N1CCC2(CCCC2)CC1 | 1.06
36 | CC(C)(C)c1ccc(C2(C(=O)NCCCS(C)(=O)=O)CC2)cc1 | -12.6
37 | COc1ccc(CNC(=O)C2(C#N)CCCC2)cc1 | -17.7
38 | COc1ccc(C2CCCCCN2S(=O)(=O)N(C)C)cc1 (stereo not given) | -9.87
39 | Cc1n[nH]c(C)c1C1CCCN1C(=O)NCC(=O)NC(C)(C)C (stereo not given) | -11.7
40 | O=C(c1ccc[nH]1)N1CCc2nnc(Cn3cccn3)n2CC1 | 5.62
41 | Cc1ncccc1NC(=O)[C@@H]1CCO[C@@H]2CCN(c3ccncn3)C[C@H]21 | 5.59
42 | COc1cc(N2CCC3(CC2)C(c2ccncc2)CC(=O)N3C)ncn1 (stereo not given) | -107
43 | Cn1cnc(-c2nc(C(=O)NCCN3CCOCC3)c3ccccn23)c1 | -103
44 | COCC(=O)N1CC[C@@H]2CN(Cc3cccnc3)S(=O)(=O)[C@@H]2CC1 | -113

Row | SMILES | cytotoxicity at 10 µM [%]
45 | Cn1cc(CN2CCCC3(CCN(Cc4cccnc4)C3=O)C2)cn1 (stereo not given) | -3.99
46 | CNc1nc2c(s1)C(=O)CN(C(=O)NCc1ccccc1)C2 | 24.4
47 | CN(Cc1ccsc1)c1nc(-c2ccccn2)nc2c1CCNCC2 | -6.18
48 | CC(=O)N[C@@H]1CN(C(=O)c2ccncc2)C[C@H]1c1ccc(C)cc1 | 4.58
49 | Cc1cc(CN2CCC(C3CCN(Cc4cccnc4)CC3)C2)[nH]n1 (stereo not given) | 11
50 | CCc1ccccc1-c1cc(C)nc(N)n1 | 1.12
51 | CCc1nnc(CN2CCC3(CCC(=O)N(C4CCCC4)C3)CC2)o1 | -5.16
52 | CSc1cccc(CNC(=O)[C@H]2CNC[C@@H](C(=O)N3CCOCC3)C2)c1 | -6.91
53 | Cc1cc2[nH]c(CN3CCOC(c4ccc(F)cc4)C3)cc(=O)n2n1 (stereo not given) | -4.89
54 | O=C(Nc1ccc(F)c(Cl)c1)N1CCCN([C@H]2COC[C@@H]2O)CC1 | -40.7
55 | CC1=NOC(C(=O)N(C)CCCn2nc(C)cc2C)C1 (stereo not given) | 3.53
56 | O=C(CCc1cc2n(n1)CCCN(C(=O)c1ccncc1)C2)NC1CC1 | 12.2
57 | N[C@H]1CN(S(=O)(=O)N2CCCCCC2)C[C@@H]1c1ccccc1 | 2.14
58 | O=C(CCCn1cncn1)N1CCC2(CCCN(C3CCCC3)C2=O)C1 (stereo not given) | -1.8
59 | Cc1ocnc1C(=O)N[C@H]1CN(CC2CCC2)C[C@@H]1C(C)C | -2.94
60 | FC(F)(F)C1CN(Cc2cccc(OCc3ccccn3)c2)CCO1 (stereo not given) | 1.48
61 | O=C1Nc2ccccc2C12CCCN(Cc1ccc3c(c1)OCCO3)C2 (stereo not given) | 0.529
62 | Cn1cccc1-c1cc(C(=O)NCCc2nnc(N)s2)[nH]n1 | -7.22
63 | OCc1ccc(-c2nccn2CCC2=CCCCC2)o1 | 4.19
64 | Cc1cc(-c2ccncc2)ccc1OCC(N)=O | 18.1
65 | COCCC1(CO)CCCN(C(=O)c2cccnc2OC)C1 (stereo not given) | -47.8
66 | CN(C)S(=O)(=O)N1CCN(c2ccnc(N3CCCCC3)n2)CC1 | -1.48

Row | SMILES | cytotoxicity at 10 µM [%]
67 | CC(C)(C)CN1CCCC2(CCN(C(=O)c3ccc(O)nc3)C2)C1 (stereo not given) | -0.937
68 | CC(C)Oc1cccc(C(=O)C2CCCN(C(=O)c3ncn[nH]3)C2)c1 (stereo not given) | -7.53
69 | Cc1cc(C2CCCN(C(=O)c3ccc(Cl)o3)C2)n[nH]1 (stereo not given) | -5.02
70 | CCc1cnc(CN(C(C)=O)C2CCN(CCc3ccncc3)C2)o1 (stereo not given) | -5.95
71 | COc1cccc(C(=O)N2CCN(Cc3nc(C(C)C)no3)CC2)c1 | -18.7
72 | Cc1cc(NC(=O)CN2CCc3cncnc3C2)on1 | -17.6
73 | COc1ncccc1NC(=O)C1CCOCC1 | -29.8
74 | O=C1NCC(C(=O)Nc2ncc(Cc3ccc(F)cc3F)s2)N1 (stereo not given) | -4.01
75 | O=C(c1cccc2c1OCO2)N1CCCC(n2ccnc2)C1 (stereo not given) | -3.29
76 | COc1ncccc1CNC(=O)Nc1cccnc1N1CCCC1 | -10.4
77 | CN(Cc1noc(C2CC2)n1)C1CCN(CCc2cccs2)C1 (stereo not given) | -5.98
78 | OCC1CCCN1c1cc(NCc2ccsc2)ncn1 (stereo not given) | 38.8
79 | CC(O)CN(CC(=O)NC1CCCCC1)c1ccccc1 (stereo not given) | -6.08
80 | COCCNC(=O)CN1CCN(c2nc(C)cs2)C(C)C1 (stereo not given) | -4.03
81 | Cc1nnc(C(C)N2CCN(Cc3ccc(C#N)cc3)CC2)o1 (stereo not given) | -12.2
82 | NC(=O)c1ccc(S(=O)(=O)NC(=O)COc2ccc3c(c2)CCC3)cc1 | -2.27
83 | CC(C)N1CCN(C(=O)Nc2cnn(CC(N)=O)c2)CC1 | -12.2
84 | Cc1cccc(C(=O)NC(CN2CCCC2=O)c2ccccc2)n1 (stereo not given) | -9.16
85 | CN(CC(=O)N1CCCC1Cn1cccn1)c1cnccn1 (stereo not given) | -5.1
86 | O=C(c1cccc2c1OCO2)N1CCCC1c1noc(C2CC2)n1 (stereo not given) | -23.2
87 | COc1cc(S(=O)(=O)N2CCc3ccc(F)cc32)cc(C(=O)O)c1OC | 7.12
88 | COc1cc(C(=O)N2CCCS2(=O)=O)ccc1C | 2.72

Row | SMILES | cytotoxicity at 10 µM [%]
89 | O=C(c1cc(Cl)c2c(c1)OCO2)N1CCCC(n2ccnc2)C1 (stereo not given) | -6.93
90 | CCCNC(=O)Cn1cc(-c2ccccc2)cn1 | -0.553
91 | Cc1nc(C2CCCN(C(=O)c3cnn(C(C)(C)C)c3)C2)no1 (stereo not given) | 0.818
92 | Cc1cn2nc(N3CCCC3CC(C)(C)C)sc2n1 (stereo not given) | 3.46
93 | COc1ccnc(N2CCN(C(=O)Cc3ccc(C#N)cc3)CC2)n1 | 4.09
94 | CC(C)c1nccn1C1CCCN(C(=O)c2ccnc(N(C)C)c2)C1 (stereo not given) | 5.1
95 | O=C(CCSc1ccc(F)cc1)NS(=O)(=O)c1ccc2c(c1)OCCO2 | 2.36
96 | Cc1oncc1C(=O)N[C@@H]1CN(Cc2ccoc2)C[C@@H]2CCCO[C@@H]21 | -108
97 | CC(NCc1ccc(OCC(N)=O)cc1)c1ccc(Cl)cc1 (stereo not given) | 11.2
98 | c1coc(CN2CCC(c3ccc4c(c3)OCO4)CC2)c1 | -1.55
99 | CNC(=O)C1Cn2ccnc2C2(CCN(Cc3cccnc3)CC2)O1 (stereo not given) | -3.37
100 | Clc1ccccc1CN1CCc2nc(C3CCCCN3)ncc2C1 (stereo not given) | -3.12
101 | Cc1ccccc1CN1C[C@@H]2COC[C@]2(CNC(=O)C2CCC2)C1 | -110
102 | Cn1cc(C(=O)N2CC[C@@H]3[C@@H]2CCN3Cc2cccc(F)c2)cn1 | -2.21
103 | Cc1csc(CN2CCC3(CC2)COC(COCC2CC2)C3)n1 (stereo not given) | -108
104 | O=C(O)c1c(-c2cncnc2)ncc2c1CCN(CC1CCOC1)C2 (stereo not given) | -102
105 | COCC(=O)N1CCC2(CC1)C(=O)N(Cc1cccnc1)CCN2C | 0.964
106 | CCN1C(=O)CC(c2ccccc2)C12CCN(CC1CCOCC1)CC2 (stereo not given) | 3.06
107 | O=C1COC2(CCN(C(=O)c3ccco3)CC2)CN1Cc1cccnc1 | 7.2
108 | c1ccc(OCc2nnc3n2CCN(CC2CCOCC2)C3)nc1 | 1.65
109 | c1cncc(N2CCOCC3(CCCN(c4nncs4)C3)C2)c1 (stereo not given) | -1.42
110 | COCCN1CCN(C=C2NN=C(c3occc3C)O2)CC1 | -49.4
